The text below walks through data of ChEMBL document CHEMBL1141719, “Naphthylphenstatins as tubulin ligands: synthesis and biological evaluation” (Bioorg Med Chem, 2008).

Where “and” joins values, the source holds several entries; their conditions need not be identical. Equal values may be shown once.

One may read the inhibition as the relative decrease from the control value, in per cent. As a reminder, the IC50 is the midpoint of a concentration-inhibition curve. Low readings indicate higher potency, high ones lower potency.

The species named for experiment [1] is Bos taurus. Briefly: Inhibition of calf brain tubulin polymerization at 30 uM relative to control. Put shortly: (§1)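 Calf brain microtubule protein was purified by two cycles of temperature-dependent assembly/disassembly. Assay used 1.0 mg/mL MTP in 0.1 M MES, 1 mM EGTA, 1 mM MgCl2, 1 mM β-ME, 1.5 mM GTP, pH 6.7, with 4% DMSO. Ligand was preincubated 30 min at 20 °C, then 10 min on ice, and assembly started by shift from 4 °C to 37 °C. Turbidity was followed against a no-ligand control. Inhibition is percent of control, mean of at least three experiments.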

A further experiment deals with HT-29. The experiment can be described thus: Cytotoxicity against human HT-29 cells after 72 hrs by XTT assay. It counts as functional, cell-based. A general note: Formazan colour is commonly taken as a measure of viable cells.
Experiment [2] can be described thus: Inhibition of calf brain tubulin polymerization relative to control. The arrangement: species or system Bos taurus. Put shortly:
as §1

Another experiment has as its system A549. The experiment can be described thus: Cytotoxicity against human A549 cells after 72 hrs by XTT assay. Type of experiment: functional, cell-based.
The next experiment deals with HeLa. Briefly: Cytotoxicity against human HeLa cells after 72 hrs by XTT assay. Type of experiment: functional, cell-based. Summed up:
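HeLa (1.5 × 10³/well), HT-29 (3 × 10³/well) or A-549 (5 × 10³/well) cells seeded in 100 µL and allowed to attach for 24 h at 37 °C, 5% CO₂. Compounds at a range of concentrations for 72 h. Then XTT/PMS reagent added for 4 h, with absorbance read at 490 nm (reference 655 nm). IC50 is the concentration giving 50% inhibition of proliferation, mean of at least six experiments.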

The species named for experiment [3] is Bos taurus. Briefly: Inhibition of calf brain tubulin polymerization at 20 uM relative to control. Summed up:
as §1

For experiment [4], the species on record is Bos taurus. The experiment can be described thus: Inhibition of calf brain tubulin polymerization at 40 uM relative to control. Summed up:
as §1

For `COc1cc(/C(=N/N)c2ccc3ccccc3c2)cc(OC)c1OC`, the inhibition in the experiment filed under Bos taurus [1] amounted to 0%. This molecule registered an IC50 in the experiment with HT-29 (Homo sapiens, HT-29, 72 h) of 10 µM.
With `COc1cc(C(=O)c2ccc3ccccc3c2)cc(OC)c1OC`, the IC50 in experiment [2] is 1100 nM; in the experiment on A549 (a549), 0.043 µM.
`COc1cc(/C(=N/O)c2ccc3ccccc3c2)cc(OC)c1OC` gave an inhibition in the experiment listed under Bos taurus [1] of 0%. Moreover, the IC50 in the experiment with HeLa (Homo sapiens, HeLa, 72 h) was 1500 nM; in the experiment on A549 (Homo sapiens, A549, 72 h), 10 µM; in the experiment on A549 (a549), more than 10 µM; in the experiment with HT-29 (Homo sapiens, HT-29, 72 h) it was 1.8 µM.
With `COc1ccc(/C(=N\OC(C)=O)c2ccc3ccccc3c2)c(OC)c1OC`, in the experiment filed under Bos taurus [3], the inhibition amounted to 0%. Further, the IC50 with HeLa (Homo sapiens, HeLa, 72 h) is 1200 nM; in the experiment with A549 (Homo sapiens, A549, 72 h), 10 µM; in the experiment with A549 (a549), more than 10 µM; in the experiment with HT-29 (Homo sapiens, HT-29, 72 h) it was 10 µM; in the experiment with HT-29 (ht-29), more than 10 µM.
As to `COc1ccc(/C=C\c2cc(OC)c(OC)c(OC)c2)cc1O` [COMBRETASTATIN A4], the inhibition in the experiment filed under Bos taurus [3] was 100%. Moreover, the IC50 in experiment [2] stood at 3000 nM; in the experiment with HeLa (Homo sapiens, HeLa, 72 h) it was 2700 nM.
As for `COc1cc(C(OC(C)=O)c2ccc3ccccc3c2)cc(OC)c1OC` (stereo unspecified), in the experiment listed under Bos taurus [3], the inhibition is 10% and 5%. In addition, the IC50 was 10000 nM and 3800 nM with HeLa (hela); 1.2 µM and > 10 µM with A549 (a549).
`COc1ccc(/C(=N\NC(C)=O)c2ccc3ccccc3c2)c(OC)c1OC`: the inhibition in the experiment listed under Bos taurus [3] turned out to be 0%.
In the experiment filed under Bos taurus [3], `COc1ccc(/C(=N\N)c2ccc3ccccc3c2)c(OC)c1OC` returned an inhibition of 0%.
On to `COc1ccc(C(=O)c2ccc3ccccc3c2)c(OC)c1OC`, for which the inhibition in the experiment filed under Bos taurus [3] is 0.25% and 4%. Also, the IC50 in the experiment on HeLa (hela) is 4000 nM; in the experiment with A549 (a549), 1.7 µM and > 10 µM.
On to `COc1cc(/C(=N\OC(=O)OC(C)(C)C)c2ccc3ccccc3c2)cc(OC)c1OC`, for which the inhibition in the experiment listed under Bos taurus [3] is 15%. The IC50 with HT-29 (Homo sapiens, HT-29, 72 h) is 10 µM; in the experiment on HT-29 (ht-29), more than 10 µM.
`COc1cc(/C(=N\OC(C)=O)c2ccc3ccccc3c2)cc(OC)c1OC` showed an inhibition in the experiment filed under Bos taurus [3] of 10%.
In the experiment listed under Bos taurus [3], `COc1cc(/C(=N/OC(C)=O)c2ccc3ccccc3c2)cc(OC)c1OC` had an inhibition of 38%. In addition, the IC50 is 1 nM with HeLa (Homo sapiens, HeLa, 72 h) and 1 µM in the experiment on HT-29 (Homo sapiens, HT-29, 72 h).
`COc1ccc(C(C)(O)c2ccc3ccccc3c2)c(OC)c1OC` (stereo unspecified) showed an inhibition in the experiment filed under Bos taurus [3] of 3%. The IC50 is 1000 nM with HeLa (Homo sapiens, HeLa, 72 h) and 10 µM with A549 (Homo sapiens, A549, 72 h).
`CO/N=C(/c1cc(OC)c(OC)c(OC)c1)c1ccc2ccccc2c1`: the inhibition in the experiment filed under Bos taurus [3] was 4%. The molecule further showed a concentration for half-maximal inhibition (IC50) in the experiment on HT-29 (Homo sapiens, HT-29, 72 h) of 1 µM.
Take `COc1cc(C(O)c2ccc3ccccc3c2)cc(OC)c1OC` (stereo unspecified): the inhibition in the experiment listed under Bos taurus [4] stood at 0%.
Molecule `COc1ccc(C(OC(C)=O)c2ccc3ccccc3c2)c(OC)c1OC` (stereo unspecified) gave an inhibition in the experiment filed under Bos taurus [3] of 26%. For the same molecule, the 50% inhibitory concentration (IC50) in the experiment on HeLa (Homo sapiens, HeLa, 72 h) came to 2700 nM; with A549 (Homo sapiens, A549, 72 h), 10 µM.
Consider `CN/N=C(/c1cc(OC)c(OC)c(OC)c1)c1ccc2ccccc2c1`, for which the inhibition in the experiment listed under Bos taurus [1] was found to be 31%.
Molecule `COc1cc(/C(=N/NC(C)=O)c2ccc3ccccc3c2)cc(OC)c1OC` had an inhibition in the experiment listed under Bos taurus [1] of 35%. The IC50 in the experiment on HeLa (Homo sapiens, HeLa, 72 h) was 10000 nM; with HeLa (hela), more than 10000 nM; in the experiment on A549 (Homo sapiens, A549, 72 h), 10 µM; in the experiment with A549 (a549), more than 10 µM; in the experiment on HT-29 (Homo sapiens, HT-29, 72 h), 10 µM; in the experiment with HT-29 (ht-29) it was more than 10 µM.
In experiment [2], `COc1ccc(C(=O)c2cc(OC)c(OC)c(OC)c2)cc1O` [PHENSTATIN] came in with an IC50 of 2500 nM.
For `COc1cc(C(c2ccc3ccccc3c2)n2ccnc2)cc(OC)c1OC` (stereo unspecified), the inhibition in the experiment filed under Bos taurus [3] came to 0%. The IC50 was 10 µM in the experiment on HT-29 (Homo sapiens, HT-29, 72 h) and more than 10 µM in the experiment on HT-29 (ht-29).
`COc1ccc(/C(=N/O)c2ccc3ccccc3c2)c(OC)c1OC` registered an inhibition in the experiment listed under Bos taurus [1] of 0%. Besides, the IC50 in the experiment with HeLa (Homo sapiens, HeLa, 72 h) is 400 nM; in the experiment on A549 (Homo sapiens, A549, 72 h), 10 µM; in the experiment with A549 (a549), more than 10 µM; in the experiment with HT-29 (Homo sapiens, HT-29, 72 h), 1 µM.
As to `COc1ccc(/C(=N\OC(=O)OC(C)(C)C)c2ccc3ccccc3c2)c(OC)c1OC`, the 50% inhibitory concentration (IC50) with HT-29 (Homo sapiens, HT-29, 72 h) is 10 µM; in the experiment with HT-29 (ht-29), more than 10 µM.
Molecule `COc1ccc(C(O)c2ccc3ccccc3c2)c(OC)c1OC` (stereo unspecified) showed an inhibition in the experiment listed under Bos taurus [3] of 0%. For the same molecule, the IC50 in the experiment with HeLa (Homo sapiens, HeLa, 72 h) was 10000 nM; with A549 (Homo sapiens, A549, 72 h), 10 µM; in the experiment on A549 (a549) it was more than 10 µM.
`COc1cc(/C(=N\NC(C)=O)c2ccc3ccccc3c2)cc(OC)c1OC` displayed an inhibition in the experiment filed under Bos taurus [3] of 0%.
